Only some compounds are listed: those with a hit (about 1.6% of all), similar ones and a draw of the others.
Apaf-1 inh – inhibitors of human Apaf-1 apoptosome | O14727 | reconstituted apoptosome caspase-3 activity, DEVD-Rh110 fluorescence | inhibition, % at 20 µM | 330,000 compounds, 0.71% hits; active = inhibition of at least 40% at 20 µM;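 also: plate controls were DMSO wells for no effect and DEVD-CHO caspase inhibitor wells for full effect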
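Assay system: Apoptosome proteins | Medium: pH 7.5 Hepes buffer with CHAPS, BSA, DTT | Also added: Cytochrome c and DEVD-Rh110 substrate | Times: 30 min plus 50 min, RT | Detection: Rhodamine 110 fluorescence at Ex 480/Em 540 nm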
SUMO HTRF inh – blocks human SUMOylation mediated by UBC9; 290,000 compounds, 0.36% hits; AID 2006; inhibition, % at 35 µM; HTRF SUMOylation assay, SAE1/SAE2 + UBC9, in vitro; P63279; in the data active = inhibition above about 50%, passing the limit was not always enough
Target sequence (P63279 whole entry, looked up): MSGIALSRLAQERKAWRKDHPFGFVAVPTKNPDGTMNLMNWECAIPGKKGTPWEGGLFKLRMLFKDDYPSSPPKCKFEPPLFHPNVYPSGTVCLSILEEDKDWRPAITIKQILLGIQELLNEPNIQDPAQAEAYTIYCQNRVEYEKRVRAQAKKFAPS
PAD4 FP inh – PAD4 (human) enzyme inhibition; Q9UM07; recombinant PAD4, RCA probe fluorescence polarization; inhibition, % at 6.36 µM; 330,000 compounds, 0.41% hits; AID 485272;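 active = percent inhibition above a cutoff equal to the mean of all tested compounds plus 3 SD, cut at about 15% in these data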;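 also: 0% = PAD4 with RCA probe and DMSO and 100% = probe without PAD4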
GASC-1 inh – human JMJD2C demethylase inhibition; 330,000 compounds, 0.069% hits; Q9H3R0; AID 2099; GST-JMJD2C(1-420) H3K9me3 demethylation, DELFIA europium; inhibition, % at 2.35 µM;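 active = more than half of a compound's replicate wells show inhibition beyond 50%, single wells judged on their own value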;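 also: signal counts dimethyl H3K9 product captured on neutravidin plate; 0% = median of DMSO wells and 100% = 0.3 times that DMSO median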
TDP2 absorb – blocks human TDP2 phosphodiesterase activity; AID 720702; recombinant TDP2, T5PNP hydrolysis, p-nitrophenol absorbance 415 nm; inhibition, % at 12.8 µM; O95551; 370,000 compounds, 0.34% hits;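 active = inhibition above the mean of all tested compounds plus 3 SD, set per campaign, cut at about 25% in these data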;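 also: 0% = DMSO with enzyme and 100% = buffer with substrate but no TDP2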
Target sequence (O95551 whole entry, looked up): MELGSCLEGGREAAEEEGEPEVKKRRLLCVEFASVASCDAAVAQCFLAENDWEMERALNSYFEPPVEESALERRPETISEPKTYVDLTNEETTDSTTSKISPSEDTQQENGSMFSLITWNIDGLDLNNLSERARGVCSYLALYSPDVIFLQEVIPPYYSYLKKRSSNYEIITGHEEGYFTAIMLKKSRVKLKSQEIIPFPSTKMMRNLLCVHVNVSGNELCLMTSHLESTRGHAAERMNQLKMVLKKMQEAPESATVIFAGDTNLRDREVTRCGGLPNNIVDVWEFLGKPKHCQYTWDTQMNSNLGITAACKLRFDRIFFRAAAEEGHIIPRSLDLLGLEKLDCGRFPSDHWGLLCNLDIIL
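Incubation: 2 h at 37 °C; Test system: recombinant human TDP2; Quantity: enzyme 120 nM; Read-out basis: percent inhibition; Medium: 50 mM Tris-HCl pH 7.5 with Mg2+, KCl, DTT, BSA; Repeats: single replicate; Compound: 12.8 µM single point, 1% DMSO; Signal: epi absorbance; Reagent: 5 mM T5PNP chromogenic substrate; Benchmarks: no-enzyme high, DMSO-plus-enzyme low.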
GSTO1 inh – counter-screen for RBBP9 inhibitors: inhibitors of human GSTO1; recombinant GSTO1, activity-based probe fluorescence polarization; inhibition, % at 5.96 µM; AID 1974; P78417; 300,000 compounds, 1.1% hits;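 active = inhibition above the campaign mean inhibition plus 3 SD, cut at about 35% in these data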;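 also: 0% = GSTO1-1 with DMSO and 100% = wells lacking GSTO1-1 enzyme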
Target sequence (P78417 whole entry, looked up): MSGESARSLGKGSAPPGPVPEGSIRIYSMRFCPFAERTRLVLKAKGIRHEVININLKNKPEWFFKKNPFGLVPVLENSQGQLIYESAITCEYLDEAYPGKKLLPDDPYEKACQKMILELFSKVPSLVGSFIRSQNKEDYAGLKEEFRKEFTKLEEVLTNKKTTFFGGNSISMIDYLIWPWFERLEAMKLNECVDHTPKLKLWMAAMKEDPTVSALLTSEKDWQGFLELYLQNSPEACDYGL
Apaf-1 inh conf – confirmation of Apaf-1 inhibitors. shares compounds with Apaf-1 inh. reconstituted apoptosome, caspase-3 DEVD-Rh110 fluorescence. inhibition, % at 20 µM. 1,800 compounds, 25% hits;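 active = mean inhibition of at least 40% at 20 µM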;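 also: plate controls were DMSO wells for no effect and DEVD-CHO caspase inhibitor control wells for full effect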
Rh110 interf inh – Rh110 signal interference in Apaf-1 inhibitor counter-screen. activation (fluorescence interference), % at 20 µM. shares compounds with Apaf-1 inh. Rh110 fluorescence interference, quenched caspase reaction. AID 504615. 1,800 tested, under 10 active;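 active = signal rise of 40% or more at 20 µM, treated as a fluorescence artifact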
Fluor interf inh – Apaf-1 inhibitor counter-screen fluorescence artifact; shares compounds with Apaf-1 inh; fluorescence interference counterscreen, Apaf-1 assay format; IC50, µM; 460 tested, under 10 active; call rule not given here
An asterisk follows results filed as active; nt = not tested or not shown.

SMILES	Apaf-1 inh	SUMO HTRF inh	PAD4 FP inh	GASC-1 inh	TDP2 absorb	GSTO1 inh	Apaf-1 inh conf	Rh110 interf inh	others
COc1ccc(NS(=O)(=O)c2ccc(O)c(C(=O)OCC(=O)NC(C)C3CC4CCC3C4)c2)cc1 (stereo not drawn)	9.6	-27.2	-2.2	9.5	3.3	-14.6	nt	nt
COc1ccc(OC)c(C2=NOC(C(=O)Nc3ccc4c(c3)OCCO4)C2)c1 (stereo not drawn)	41.7*	8.0	1.0	-23.6	-7.4	4.6	5.5	0.7
CCC1CCc2sc(C(=O)NCC(c3ccccc3OC)N3CCCC3)cc2C1 (stereo not drawn)	49.3*	nt	0.2	-5.8	-4.2	nt	16.6	11.5
COc1cccc(CN[C@@H]2CC[C@@]34CCCN3C(=O)CCC[C@H]4C2)c1	nt	nt	nt	nt	3.9	nt	nt	nt
CN(C)c1ccc(NC(=O)c2sc(SCC(=O)Nc3nccs3)nc2N)cc1	1.5	-16.2	-7.1	5.8	9.4	18.0	nt	nt
COc1cccc(CN(C)C(=O)c2cc(S(=O)(=O)N3CCCCCC3)ccc2OC)c1	50.6*	nt	-3.6	-4.0	1.6	nt	37.6	3.8
CCN1CCN(Cc2ccc(NC(=O)c3cc(NC(=O)c4cc(-c5ccc(OC)cc5)n[nH]4)cc(OC)c3)cc2C(F)(F)F)CC1	56.3*	-24.7	-4.7	-13.6	3.3	-36.3	18.3	5.3
COC(=O)C1=C(C)N(Cc2ccccc2)C(=NCc2ccccc2)N[C@H]1c1cccc(C(F)(F)F)c1	64.7*	nt	0.9	-5.0	nt	nt	33.0	14.7
CN(C)c1ccc(O)c2c1CC1CC3[C@@H](N(C)C)C(=O)C(C(N)=O)C(=O)[C@]3(O)C(=O)C1C2=O (stereo partly drawn)	-3.6	nt	0.5	nt	4.9	nt	nt	nt
C=CCN1C(c2cccc(C(F)(F)F)c2)=CS/C1=C(\C#N)c1nnc(N2CCOCC2)n1-c1ccccc1	nt	nt	nt	nt	3.2	nt	nt	nt
Cc1nn(CCC(=O)NNC(=O)Nc2ccc(Cl)cc2)c(C)c1[N+](=O)[O-]	nt	nt	nt	nt	-0.6	nt	nt	nt
CCCCOc1ccc(C(=O)NC2CCCCN(CC)C2=O)cc1 (stereo not drawn)	nt	nt	nt	nt	4.1	nt	nt	nt
CCOC(=O)c1nn(-c2ccccc2)c(=O)c2c(N)scc12	55.5*	25.5	-1.1	-3.2	11.6	10.6	21.6	1.9
CCN1CCN(Cc2ccc(NC(=O)c3cc(NC(=O)c4cncc(-c5cccs5)c4)cc(OC)c3)cc2C(F)(F)F)CC1	67.9*	-12.3	-10.5	-0.6	-4.4	-61.9	34.3	-2.0
CCOC(=O)c1c(C)c2c(=O)[nH]cnc2n1-c1ccccc1	57.5*	5.0	-4.4	14.5	-10.3	7.8	12.3	-4.6
Nc1c(C(=O)NCc2ccc(F)cc2)c2nc3ccccc3nc2n1CCCN1CCOCC1	59.2*	44.9	-7.0	4.5	-4.4	-3.8	24.3	9.4
COC(=O)CC[C@H](/C=C/C(=O)OC(C)(C)C)Sc1ccc(C(C)(C)C)cc1	nt	nt	nt	nt	-6.4	nt	nt	nt
CC[C@H]1OC(=O)[C@H](C)[C@@H](O[C@H]2C[C@@](C)(OC)[C@@H](O)[C@H](C)O2)C(C)[C@@H](O[C@@H]2O[C@H](C)C[C@H](N(C)C)[C@H]2O)[C@](C)(O)C[C@@H](C)CN(C)[C@H](C)[C@@H](O)[C@]1(C)O (stereo partly drawn)	nt	nt	nt	nt	-1.2	nt	nt	nt
COc1ccc(C(CC(=O)Nc2ncccc2C)N2Cc3ccccc3C2=O)cc1OC (stereo not drawn)	9.7	-0.8	-6.7	-11.4	15.2	6.2	nt	nt
Nc1ccc2ncccc2c1	85.5*	9.6	-5.3	-1.0	12.6	27.3	19.4	-2.7
CCN(CC)C(=O)Cn1nc(Cc2ccncc2)c2ccccc2c1=O	nt	nt	nt	nt	2.3	nt	nt	nt
C#CCOCCOCCOCCNc1nc(N2CCN(C(=O)[C@H](CCCCN)n3cc([C@@H](N)CC(N)=O)nn3)CC2)nc(N2CCN(C(=O)[C@H](CCCCN)n3cc([C@@H](N)CC(N)=O)nn3)CC2)n1	55.2*	nt	-3.5	nt	2.2	nt	5.5	3.4
CCOC(=O)[C@]12CCCC=C1N(CCCOC)C(=O)[C@@H]2CC(=O)NCC12CC3CC(CC(C3)C1)C2	nt	nt	nt	nt	0.3	nt	nt	nt
N#C/C(=C\c1cn(Cc2ccccc2)c2ccccc12)C(=O)NCc1ccco1	1.0	48.1	-10.8	9.2	1.6	3.1	nt	nt
O=C(Nc1ccc(-c2nc3ccc(NC(=O)c4cccs4)cc3[nH]2)cc1)c1cccs1	68.9*	55.7*	-5.7	-7.2	8.2	3.5	90.0*	6.7	Fluor interf inh=>100
SMILES	Apaf-1 inh	SUMO HTRF inh	PAD4 FP inh	GASC-1 inh	TDP2 absorb	GSTO1 inh	Apaf-1 inh conf	Rh110 interf inh	others
CCN1CCN(Cc2ccc(NC(=O)c3ccc(C)c(NC(=O)c4csc(-c5ccncc5)n4)c3)cc2C(F)(F)F)CC1	58.5*	13.3	-1.9	9.1	-1.6	-9.1	28.4	1.0
O=C(OCCN1CCN(C2CN(Cc3cn(Cc4ccccc4Cl)nn3)S(=O)(=O)C2)CC1)c1cc2ccccc2o1 (stereo not drawn)	nt	nt	nt	nt	7.8	nt	nt	nt
CCN(CC)CCCNc1ccc(-c2nnc(-c3ccc(OCC(C)C)cc3)o2)cn1	41.4*	27.3	-1.5	-2.0	-2.8	-19.6	31.6	8.7
CS(=O)(=O)c1ccc(Cl)c(NC(=O)CN2CCCC2c2ccc3c(c2)OCCCO3)c1 (stereo not drawn)	4.3	nt	-2.9	0.4	0.4	nt	nt	nt
CCCCCC(=O)Nc1ccc2oc(-c3cncc(Br)c3)nc2c1	-10.4	19.8	-6.4	-3.1	-3.1	5.3	nt	nt
O=C(NC1=C(Nc2ccc(Cl)cc2)C(=O)c2ccccc2C1=O)c1ccccc1	53.5*	19.5	-18.1	3.6	4.8	32.0	41.9*	-4.7	Fluor interf inh=>100
Cc1ccc(-n2nc3c(c2NC(=O)C2CC2)CS(=O)(=O)C3)cc1C	6.7	2.0	1.1	-1.7	2.3	0.4	nt	nt
C=CCNC(C(=O)Nc1cccc(OC)c1)c1ccccc1 (stereo not drawn)	42.9*	1.1	-2.5	0.4	-1.2	1.7	-5.6	3.0
CN1CCC[C@@H]1CCNC(=O)c1c(-c2ccc3c(c2)OCO3)noc1-c1ccsc1	40.4*	nt	-0.8	12.1	13.6	nt	11.4	7.5
COCCCNC(=O)c1ccc2c3c(onc13)-c1ccccc1C2=O	80.0*	7.7	-15.9	-2.1	nt	43.7*	74.1*	8.8	Fluor interf inh=>100
COC(=O)[C@H](CC(C)C)N(Cc1cn(Cc2ccc(C)cc2)nn1)S(=O)(=O)c1ccccc1Br	nt	nt	nt	nt	1.9	nt	nt	nt
CCn1c(SCC(=O)NN=Cc2ccc(C(=O)O)cc2)nc2ccccc21	nt	nt	nt	nt	-0.6	nt	nt	nt
COc1ccc(CN(C)C(=O)c2cc(S(=O)(=O)N3CCCCCC3)ccc2OC)cc1OC	32.7	-5.8	3.5	20.0	-1.8	-3.1	nt	nt
S=c1[nH]c2cc(Cl)c3cccnc3c2o1	46.2*	28.0	-3.7	2.4	5.5	15.7	25.9	0.9
Cc1nn(-c2ccccc2)c(Cl)c1C1C(C#N)=C(N)Oc2n[nH]c(C)c21 (stereo not drawn)	13.3	4.6	-24.8	-19.2	12.2	6.7	nt	nt
CCOC(=O)c1c(NC(=O)CN2CCN(C(=O)c3ccco3)CC2)sc2c1CCCC2	47.9*	-66.3	-0.6	-9.0	0.8	21.0	7.5	10.3
